Broadly, the IC50 is the concentration at which inhibition is half-maximal.

These results are taken from PMC12646499 (Journal of Chemical Information and Modeling, 2025).

One series has as its target PD-1–PD-L1 interaction (Homo sapiens, UniProt Q9NZQ7). Put plainly: PD-1–PD-L1 TR-FRET assay. The class given is binding. The procedure, abridged:
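Test compound (from 5 mM DMSO stock, diluted in PBS) was preincubated 10 min with biotin-PD-L1 (added at 11 μg/mL) at room temperature in the dark. Eu-PD-1 (0.8 μg/mL) plus acceptor dye was then added for 1.5 h. Single doses were 5 and 25 μM final; dose-response used a 5:1 serial dilution. The 665/620 nm ratio (excitation 337 nm) was normalised to controls with and without PD-L1, in triplicate. IC50 came from nonlinear regression.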
(In general: In TR-FRET formats the signal depends on donor and acceptor labels being close together.)

Another series deals with human PD-L1. Particulars: binds human PD-L1; previously published; cited from earlier work.
The conditions of series [1]: tested in clinical trials but discontinued; cited from earlier work.
Series [2] relates to LS 180 colorectal adenocarcinoma cells bearing the K-Ras G12D mutation. Put plainly: MTT cell toxicity assay in LS 180 cells. It counts as cell-based. Conditions: 48 h. A digest of the protocol: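 LS 180 cells were grown in DMEM with 10% FBS at 37 °C and 5% CO2, then seeded at 5000 cells/well in DMEM with 5% FBS and left to attach for 24 h. Test compound was added at 10, 4, 1.6 or 0.64 μM final, with 0.2% DMSO, in sextuplicate, for 48 h. MTT (0.35 mg/mL final) was added for 4 h, then DMF/SDS/HCl/acetic acid stop solution overnight at room temperature. A570 was read as % survival versus no compound.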
Background: Tetrazolium dyes change colour on reduction, which living cells bring about.

A further series has as its system PD-L1. Particulars: ligand in PDB 5N2F; cited from earlier work.

Sequence of PD-1–PD-L1 interaction (Q9NZQ7 19-238 limits assumed): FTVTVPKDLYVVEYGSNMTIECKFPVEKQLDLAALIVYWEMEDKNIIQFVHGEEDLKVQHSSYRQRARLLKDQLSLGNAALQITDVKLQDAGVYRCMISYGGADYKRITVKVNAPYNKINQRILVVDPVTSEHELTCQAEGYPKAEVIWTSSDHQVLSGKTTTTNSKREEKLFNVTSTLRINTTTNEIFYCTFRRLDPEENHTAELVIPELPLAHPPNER

As to `Cc1c(Nc2nccc3cc(CN4CC[C@@H](O)C4)cnc23)cccc1-c1cccc(-c2nc3cc(CN4CC[C@@H](C(=O)O)C4)cc(C#N)c3o2)c1C` [INCB086550], the IC50 against PD-1–PD-L1 interaction is 5.6 nM; with human PD-L1, 3.1 nM. For the same compound, on PD-1–PD-L1 interaction (5 μM), the “activity at 5 μM (in words)” value was “complete loss of activity”. Besides, the “toxicity in clinical trials (in words)” value in series [1] was “high toxicity”.

Turning to `C#Cc1c(F)ccc2cc(O)cc(-c3ncc4c(N5CC6CCC(C5)N6)nc(OC[C@@]56CCCN5C[C@H](F)C6)nc4c3F)c12` [MRTX1133], in series [2], the GI50 result is recorded as “submicromolar”.

On to `Cc1c(COc2cc(F)c(CNC[C@@H](O)CC(=O)O)cc2F)cccc1-c1ccc2c(c1)OCCO2` [BMS-200], for which, in the series on PD-L1, the IC50 is 3.1 nM.
